In ChEMBL document CHEMBL2434878, “Synthesis and antimycobacterial activity of analogues of the bioactive natural products sampangine and cleistopholine” (Eur J Med Chem, 2013):

What was measured:
[1] = system: Mycobacterium tuberculosis; experiment: Antimicrobial activity against multidrug-resistant Mycobacterium tuberculosis LAM-1 at 5 uM by Bactec 460 TB method relative to control; assay type: functional; conditions: read-out: GI
Summary of the method: (§1)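 MDR clinical isolate LAM-1 was precultured in a BACTEC vial to growth index 300, then inoculated into a fresh vial with compound (dilutions made at 40-fold final in 7H9-10% OADC). 14CO2 release from 14C-palmitic acid was read daily.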

[2] = system: Mycobacterium tuberculosis; experiment: Antimicrobial activity against multidrug-resistant Mycobacterium tuberculosis LAM-1 at 1 uM by Bactec 460 TB method relative to control; assay type: functional; conditions: read-out: GI; summary of the method: as §1

SMILES | inhibition of growth at 5 µM [1] | inhibition of growth at 1 µM [2]
COc1ccc(-c2cc(O)c3c(c2)C(=O)c2ccccc2C3=O)cc1 | 99% | 90%
COc1ccc(-c2cc3c(c(/C=C/N(C)C)n2)C(=O)c2ccccc2C3=O)cc1 | 99% | 90%
COc1ccc(-c2cc3c4c(nccc4n2)-c2ccccc2C3=O)cc1 | 99% | 90%
